Experimental data taken from ChEMBL document CHEMBL4024754, “Development of Potent, Protease-Resistant Agonists of the Parathyroid Hormone Receptor with Broad β Residue Distribution” (J Med Chem, 2017).
Calls of active or inactive are those of the source. No cut-off for these calls is given here.

Legend:
[1] = target: T1, Parathyroid hormone/parathyroid hormone-related peptide receptor (Homo sapiens) (UniProt Q03431); experiment: Agonist activity at extracellular domain truncate human PTH1 receptor expressed in GD5 cells assessed as induction of cAMP after 12 to 20 mins by luciferase reporter gene assay; assay type: functional, cell-based
T1 sequence (whole entry): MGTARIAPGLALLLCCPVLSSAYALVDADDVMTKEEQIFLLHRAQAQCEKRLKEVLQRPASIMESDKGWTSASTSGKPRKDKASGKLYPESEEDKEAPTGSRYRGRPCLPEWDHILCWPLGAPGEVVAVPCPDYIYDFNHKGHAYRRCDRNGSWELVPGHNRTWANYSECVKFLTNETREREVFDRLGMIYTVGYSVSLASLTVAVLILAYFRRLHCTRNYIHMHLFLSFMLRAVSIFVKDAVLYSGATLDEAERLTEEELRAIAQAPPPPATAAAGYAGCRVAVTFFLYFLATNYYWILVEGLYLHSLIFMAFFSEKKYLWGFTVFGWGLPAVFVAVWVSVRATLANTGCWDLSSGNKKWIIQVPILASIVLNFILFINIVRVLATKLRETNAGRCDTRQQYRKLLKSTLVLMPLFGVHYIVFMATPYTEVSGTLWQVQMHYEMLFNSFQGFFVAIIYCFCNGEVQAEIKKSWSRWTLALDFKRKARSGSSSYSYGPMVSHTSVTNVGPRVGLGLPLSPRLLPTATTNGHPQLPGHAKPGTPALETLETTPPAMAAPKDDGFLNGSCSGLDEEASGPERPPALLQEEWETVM
How it was run: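 HEK293-derived lines stably expressing Glosensor cAMP reporter plus full-length human PTHR1 (GP2.3) or ECD-truncated PTHR1 (GD5). Confluent monolayers preincubated at room temperature in CO2-independent medium with 0.5 mM D-luciferin until baseline stable (30 min), then varied agonist concentrations added. Maximal luminescence (12−20 min) used for sigmoidal variable-slope fits.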

[2] = target: T1, Parathyroid hormone/parathyroid hormone-related peptide receptor (Homo sapiens); experiment: Agonist activity at human PTH1 receptor expressed in human GP2.3 cells assessed as induction of cAMP after 12 to 20 mins by luciferase reporter gene assay relative to PTH(1 to 34 residues)-NH2; assay type: functional, cell-based

Row | Structure (SMILES) | Activity [1] | fold change (FC) [2]
1 | CC[C@H](C)[C@H](NC(=O)[C@H](CCC(=O)O)NC(=O)[C@H](CO)NC(=O)[C@@H](NC(=O)[C@@H](N)CO)C(C)C)C(=O)N[C@@H](CCC(N)=O)CC(=O)N[C@@H](CC(C)C)C(=O)N[C@@H](CCSC)C(=O)N[C@@H](Cc1cnc[nH]1)C(=O)N[C@@H](CC(N)=O)C(=O)N[C@@H](CC(C)C)C(=O)NCC(=O)N[C@@H](CCCCN)C(=O)N[C@@H](Cc1cnc[nH]1)C(=O)N[C@@H](CC(C)C)C(=O)N[C@@H](CC(N)=O)C(=O)N[C@@H](CO)C(=O)N[C@@H](CCSC)C(=O)N[C@@H](CCC(=O)O)C(=O)N[C@@H](CCCNC(=N)N)C(=O)N[C@H](C(=O)N[C@@H](CCC(=O)O)C(=O)N[C@@H](Cc1c[nH]c2ccccc12)C(=O)N[C@@H](CC(C)C)C(=O)N[C@@H](CCCNC(=N)N)C(=O)N[C@@H](CCCCN)C(=O)N[C@@H](CCCCN)C(=O)N[C@@H](CC(C)C)C(=O)N[C@@H](CCC(N)=O)C(=O)N[C@@H](CC(=O)O)C(=O)N[C@H](C(=O)N[C@@H](Cc1cnc[nH]1)C(=O)N[C@@H](CC(N)=O)C(=O)N[C@@H](Cc1ccccc1)C(N)=O)C(C)C)C(C)C | Active | 160
2 | CC[C@H](C)[C@H](NC(=O)[C@H](CCC(=O)O)NC(=O)[C@H](CO)NC(=O)C[C@@H](NC(=O)[C@@H](N)CO)C(C)C)C(=O)N[C@@H](CCC(N)=O)C(=O)N[C@@H](CC(C)C)C(=O)N[C@@H](CCSC)C(=O)N[C@@H](Cc1cnc[nH]1)C(=O)N[C@@H](CC(N)=O)C(=O)N[C@@H](CC(C)C)C(=O)NCC(=O)N[C@@H](CCCCN)C(=O)N[C@@H](Cc1cnc[nH]1)C(=O)N[C@@H](CC(C)C)C(=O)N[C@@H](CC(N)=O)C(=O)N[C@@H](CO)C(=O)N[C@@H](CCSC)C(=O)N[C@@H](CCC(=O)O)C(=O)N[C@@H](CCCNC(=N)N)C(=O)N[C@H](C(=O)N[C@@H](CCC(=O)O)C(=O)N[C@@H](Cc1c[nH]c2ccccc12)C(=O)N[C@@H](CC(C)C)C(=O)N[C@@H](CCCNC(=N)N)C(=O)N[C@@H](CCCCN)C(=O)N[C@@H](CCCCN)C(=O)N[C@@H](CC(C)C)C(=O)N[C@@H](CCC(N)=O)C(=O)N[C@@H](CC(=O)O)C(=O)N[C@H](C(=O)N[C@@H](Cc1cnc[nH]1)C(=O)N[C@@H](CC(N)=O)C(=O)N[C@@H](Cc1ccccc1)C(N)=O)C(C)C)C(C)C | Active | 3.2
3 | CC[C@H](C)[C@H](NC(=O)C[C@@H](CCC(=O)O)NC(=O)[C@H](CO)NC(=O)[C@@H](NC(=O)[C@@H](N)CO)C(C)C)C(=O)N[C@@H](CCC(N)=O)C(=O)N[C@@H](CC(C)C)C(=O)N[C@@H](CCSC)C(=O)N[C@@H](Cc1cnc[nH]1)C(=O)N[C@@H](CC(N)=O)C(=O)N[C@@H](CC(C)C)C(=O)NCC(=O)N[C@@H](CCCCN)C(=O)N[C@@H](Cc1cnc[nH]1)C(=O)N[C@@H](CC(C)C)C(=O)N[C@@H](CC(N)=O)C(=O)N[C@@H](CO)C(=O)N[C@@H](CCSC)C(=O)N[C@@H](CCC(=O)O)C(=O)N[C@@H](CCCNC(=N)N)C(=O)N[C@H](C(=O)N[C@@H](CCC(=O)O)C(=O)N[C@@H](Cc1c[nH]c2ccccc12)C(=O)N[C@@H](CC(C)C)C(=O)N[C@@H](CCCNC(=N)N)C(=O)N[C@@H](CCCCN)C(=O)N[C@@H](CCCCN)C(=O)N[C@@H](CC(C)C)C(=O)N[C@@H](CCC(N)=O)C(=O)N[C@@H](CC(=O)O)C(=O)N[C@H](C(=O)N[C@@H](Cc1cnc[nH]1)C(=O)N[C@@H](CC(N)=O)C(=O)N[C@@H](Cc1ccccc1)C(N)=O)C(C)C)C(C)C | Active | 108

Other lines, results leading:

Row | Activity [1] | fold change (FC) [2] | Structure (SMILES)
4 | Active | 0.7 | CC[C@H](C)[C@H](NC(=O)[C@H](CCC(=O)O)NC(=O)[C@H](CO)NC(=O)[C@@H](NC(=O)C[C@@H](N)CO)C(C)C)C(=O)N[C@@H](CCC(N)=O)C(=O)N[C@@H](CC(C)C)C(=O)N[C@@H](CCSC)C(=O)N[C@@H](Cc1cnc[nH]1)C(=O)N[C@@H](CC(N)=O)C(=O)N[C@@H](CC(C)C)C(=O)NCC(=O)N[C@@H](CCCCN)C(=O)N[C@@H](Cc1cnc[nH]1)C(=O)N[C@@H](CC(C)C)C(=O)N[C@@H](CC(N)=O)C(=O)N[C@@H](CO)C(=O)N[C@@H](CCSC)C(=O)N[C@@H](CCC(=O)O)C(=O)N[C@@H](CCCNC(=N)N)C(=O)N[C@H](C(=O)N[C@@H](CCC(=O)O)C(=O)N[C@@H](Cc1c[nH]c2ccccc12)C(=O)N[C@@H](CC(C)C)C(=O)N[C@@H](CCCNC(=N)N)C(=O)N[C@@H](CCCCN)C(=O)N[C@@H](CCCCN)C(=O)N[C@@H](CC(C)C)C(=O)N[C@@H](CCC(N)=O)C(=O)N[C@@H](CC(=O)O)C(=O)N[C@H](C(=O)N[C@@H](Cc1cnc[nH]1)C(=O)N[C@@H](CC(N)=O)C(=O)N[C@@H](Cc1ccccc1)C(N)=O)C(C)C)C(C)C
5 | Active | 28 | CC[C@H](C)[C@@H](CC(=O)N[C@@H](CCC(N)=O)C(=O)N[C@@H](CC(C)C)C(=O)N[C@@H](CCSC)C(=O)N[C@@H](Cc1cnc[nH]1)C(=O)N[C@@H](CC(N)=O)C(=O)N[C@@H](CC(C)C)C(=O)NCC(=O)N[C@@H](CCCCN)C(=O)N[C@@H](Cc1cnc[nH]1)C(=O)N[C@@H](CC(C)C)C(=O)N[C@@H](CC(N)=O)C(=O)N[C@@H](CO)C(=O)N[C@@H](CCSC)C(=O)N[C@@H](CCC(=O)O)C(=O)N[C@@H](CCCNC(=N)N)C(=O)N[C@H](C(=O)N[C@@H](CCC(=O)O)C(=O)N[C@@H](Cc1c[nH]c2ccccc12)C(=O)N[C@@H](CC(C)C)C(=O)N[C@@H](CCCNC(=N)N)C(=O)N[C@@H](CCCCN)C(=O)N[C@@H](CCCCN)C(=O)N[C@@H](CC(C)C)C(=O)N[C@@H](CCC(N)=O)C(=O)N[C@@H](CC(=O)O)C(=O)N[C@H](C(=O)N[C@@H](Cc1cnc[nH]1)C(=O)N[C@@H](CC(N)=O)C(=O)N[C@@H](Cc1ccccc1)C(N)=O)C(C)C)C(C)C)NC(=O)[C@H](CCC(=O)O)NC(=O)[C@H](CO)NC(=O)[C@@H](NC(=O)[C@@H](N)CO)C(C)C
6 | Active | 12 | CC[C@H](C)[C@H](NC(=O)[C@H](CCC(=O)O)NC(=O)[C@H](CO)NC(=O)[C@@H](NC(=O)[C@@H](N)CO)C(C)C)C(=O)N[C@@H](CCC(N)=O)C(=O)N[C@H](CC(=O)N[C@@H](CCSC)C(=O)N[C@@H](Cc1cnc[nH]1)C(=O)N[C@@H](CC(N)=O)C(=O)N[C@@H](CC(C)C)C(=O)NCC(=O)N[C@@H](CCCCN)C(=O)N[C@@H](Cc1cnc[nH]1)C(=O)N[C@@H](CC(C)C)C(=O)N[C@@H](CC(N)=O)C(=O)N[C@@H](CO)C(=O)N[C@@H](CCSC)C(=O)N[C@@H](CCC(=O)O)C(=O)N[C@@H](CCCNC(=N)N)C(=O)N[C@H](C(=O)N[C@@H](CCC(=O)O)C(=O)N[C@@H](Cc1c[nH]c2ccccc12)C(=O)N[C@@H](CC(C)C)C(=O)N[C@@H](CCCNC(=N)N)C(=O)N[C@@H](CCCCN)C(=O)N[C@@H](CCCCN)C(=O)N[C@@H](CC(C)C)C(=O)N[C@@H](CCC(N)=O)C(=O)N[C@@H](CC(=O)O)C(=O)N[C@H](C(=O)N[C@@H](Cc1cnc[nH]1)C(=O)N[C@@H](CC(N)=O)C(=O)N[C@@H](Cc1ccccc1)C(N)=O)C(C)C)C(C)C)CC(C)C
7 | Active | 205 | CC[C@H](C)[C@H](NC(=O)[C@H](CCC(=O)O)NC(=O)[C@H](CO)NC(=O)[C@@H](NC(=O)[C@@H](N)CO)C(C)C)C(=O)N[C@@H](CCC(N)=O)C(=O)N[C@@H](CC(C)C)C(=O)N[C@@H](CCSC)CC(=O)N[C@@H](Cc1cnc[nH]1)C(=O)N[C@@H](CC(N)=O)C(=O)N[C@@H](CC(C)C)C(=O)NCC(=O)N[C@@H](CCCCN)C(=O)N[C@@H](Cc1cnc[nH]1)C(=O)N[C@@H](CC(C)C)C(=O)N[C@@H](CC(N)=O)C(=O)N[C@@H](CO)C(=O)N[C@@H](CCSC)C(=O)N[C@@H](CCC(=O)O)C(=O)N[C@@H](CCCNC(=N)N)C(=O)N[C@H](C(=O)N[C@@H](CCC(=O)O)C(=O)N[C@@H](Cc1c[nH]c2ccccc12)C(=O)N[C@@H](CC(C)C)C(=O)N[C@@H](CCCNC(=N)N)C(=O)N[C@@H](CCCCN)C(=O)N[C@@H](CCCCN)C(=O)N[C@@H](CC(C)C)C(=O)N[C@@H](CCC(N)=O)C(=O)N[C@@H](CC(=O)O)C(=O)N[C@H](C(=O)N[C@@H](Cc1cnc[nH]1)C(=O)N[C@@H](CC(N)=O)C(=O)N[C@@H](Cc1ccccc1)C(N)=O)C(C)C)C(C)C
8 | Active | 55 | CC[C@H](C)[C@H](NC(=O)[C@H](CCC(=O)O)NC(=O)C[C@H](CO)NC(=O)[C@@H](NC(=O)[C@@H](N)CO)C(C)C)C(=O)N[C@@H](CCC(N)=O)C(=O)N[C@@H](CC(C)C)C(=O)N[C@@H](CCSC)C(=O)N[C@@H](Cc1cnc[nH]1)C(=O)N[C@@H](CC(N)=O)C(=O)N[C@@H](CC(C)C)C(=O)NCC(=O)N[C@@H](CCCCN)C(=O)N[C@@H](Cc1cnc[nH]1)C(=O)N[C@@H](CC(C)C)C(=O)N[C@@H](CC(N)=O)C(=O)N[C@@H](CO)C(=O)N[C@@H](CCSC)C(=O)N[C@@H](CCC(=O)O)C(=O)N[C@@H](CCCNC(=N)N)C(=O)N[C@H](C(=O)N[C@@H](CCC(=O)O)C(=O)N[C@@H](Cc1c[nH]c2ccccc12)C(=O)N[C@@H](CC(C)C)C(=O)N[C@@H](CCCNC(=N)N)C(=O)N[C@@H](CCCCN)C(=O)N[C@@H](CCCCN)C(=O)N[C@@H](CC(C)C)C(=O)N[C@@H](CCC(N)=O)C(=O)N[C@@H](CC(=O)O)C(=O)N[C@H](C(=O)N[C@@H](Cc1cnc[nH]1)C(=O)N[C@@H](CC(N)=O)C(=O)N[C@@H](Cc1ccccc1)C(N)=O)C(C)C)C(C)C
